Test results reported in ChEMBL document CHEMBL1126874, “Synthesis of structural analogs of leukotriene B4 and their receptor binding activity” (J Med Chem, 1993).

Columns and labels:
[1] = target: Leukotriene B4 receptor 1 (Homo sapiens, UniProt Q15722); experiment: Inhibition of [3H]- LTB4 binding on human whole cells
How it was run: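 Intact DMSO-differentiated (1.3%, 3-4 days) human U-937 cells, or isolated human peripheral blood PMNs, 10⁶ cells, incubated in HBSS with 0.1% ovalbumin, 0.2 nM [³H]LTB₄ and compound (0.1 nM-10 μM, 5-8 concentrations in duplicate) for 20 min at 0 °C. Nonspecific binding measured with 1 μM unlabeled LTB₄. Filtration, scintillation counting. Ki from IC50 by Cheng-Prusoff; mean of ≥2 assays.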

[2] = Agonist-induced calcium mobilization using human polymorphonuclear leukocytes; parameters: concentration or dose not given beside the values

Sequence of Leukotriene B4 receptor 1 (Q15722 whole entry): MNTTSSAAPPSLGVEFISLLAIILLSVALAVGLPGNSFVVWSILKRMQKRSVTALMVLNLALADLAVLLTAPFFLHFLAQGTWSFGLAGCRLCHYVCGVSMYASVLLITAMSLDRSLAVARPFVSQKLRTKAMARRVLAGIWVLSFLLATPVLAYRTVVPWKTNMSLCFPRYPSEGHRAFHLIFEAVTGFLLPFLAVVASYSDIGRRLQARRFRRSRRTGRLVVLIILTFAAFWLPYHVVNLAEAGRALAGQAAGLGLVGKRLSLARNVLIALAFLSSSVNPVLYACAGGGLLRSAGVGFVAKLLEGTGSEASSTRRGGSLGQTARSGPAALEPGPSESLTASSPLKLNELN

Structure (SMILES) | Ki [1] [nM] | Agonist activity % [2] [%]
CCCCCCCCC(O)/C=C/c1cccc(CC(O)c2cccc(C(=O)[O-])c2)n1.[Li+] (centres undefined) | – | 86
CCCCCCCCC(O)c1ccc2ccc(CC(O)CCCC(=O)O)nc2c1 (centres undefined) | 900 | 63
CCCCCCCCC(O)c1ccc2ccc(CSc3cccc(C(=O)[O-])c3)cc2c1.[Li+] (centres undefined) | 9000 | 23
CCCCOc1cccc(C(O)CCc2cccc(CC(O)c3cccc(C(=O)[O-])c3)n2)c1.[Li+] (centres undefined) | 1000 | 4
CCCCC/C=C\C[C@H](O)/C=C/c1cccc(C[C@H](O)CCCCO)n1 | 700 | 100
CCCCCCCCC(O)c1ccc2ccc(CCCCCC(=O)O)nc2c1 (centres undefined) | 2800 | 58
CCCCCCCCC(O)c1ccc2ccc(/C=C/CCCC(=O)O)nc2c1 (centres undefined) | 1400 | 45

Now from value to compound, other results behind:

Ki [1] [nM] | Structure (SMILES) | Agonist activity % [2] [%]
60 | CCCCCCCCC(O)CCc1cccc(CC(O)c2cccc(C(=O)[O-])c2)n1.[Li+] (centres undefined) | 84
3 | CCCCOc1cccc(C(O)/C=C/c2cccc(CC(O)c3cccc(C(=O)[O-])c3)n2)c1.[Li+] (centres undefined) | 56
140 | CCCCCCCCC(O)c1ccc2ccc(C[S+]([O-])c3cccc(C(=O)O)c3)nc2c1 (centres undefined) | 98
100 | CCCCCCCCC(O)c1ccc2ccc(CCc3cccc(C(=O)[O-])c3)nc2c1.[Li+] (centres undefined) | 66
600 | CCCCCCCCC(O)c1ccc2ccc(CSc3cccc(C(=O)O)c3)nc2c1 (centres undefined) | 85
500 | CCCCCCCCC(O)c1ccc2ccc(C[S+]([O-])c3cccc(C(=O)[O-])c3)cc2c1.[Li+] (centres undefined) | 56
50 | CCCCCCCC[C@@H](O)c1ccc2ccc(CCc3cccc(C(=O)[O-])c3)nc2c1.[Li+] | 56
10 | CCCCCCCCC(O)c1ccc2ccc(CC(O)c3cccc(C(=O)[O-])c3)nc2c1.[Li+] (centres undefined) | 74
